Reference: publication PMC5928661 (Molecular Medicine Reports, 2018)

What was measured:
[1] = system: HepG2.A64 cells; assay: Cell proliferation; format: cell-based, human; details: HepG2.A64, CCK-8, 96 h
Procedure, shortened: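 HepG2-derived cells carrying ETV-resistant HBV, kept in DMEM with 10% FBS, penicillin-streptomycin and 300 µg/ml geneticin at 37°C, 5% CO2. Seeded at 3×10^3 cells/well; after 24 h, drug dilution series in conditioned medium were added and renewed every other day for 4 days. CCK-8 was added, then 1~4 h incubation and absorbance at 450 nm. Five replicates, three independent experiments; IC50 calculated.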

[2] = molecular target: T1, MRP4 (HepG2.4D14 cells) (Homo sapiens, UniProt O15439); format: in vitro ADME; details: HepG2.4D14, drug 4 days, 5 µM MK571 48 h, LCMS
T1 sequence (O15439 1-1325): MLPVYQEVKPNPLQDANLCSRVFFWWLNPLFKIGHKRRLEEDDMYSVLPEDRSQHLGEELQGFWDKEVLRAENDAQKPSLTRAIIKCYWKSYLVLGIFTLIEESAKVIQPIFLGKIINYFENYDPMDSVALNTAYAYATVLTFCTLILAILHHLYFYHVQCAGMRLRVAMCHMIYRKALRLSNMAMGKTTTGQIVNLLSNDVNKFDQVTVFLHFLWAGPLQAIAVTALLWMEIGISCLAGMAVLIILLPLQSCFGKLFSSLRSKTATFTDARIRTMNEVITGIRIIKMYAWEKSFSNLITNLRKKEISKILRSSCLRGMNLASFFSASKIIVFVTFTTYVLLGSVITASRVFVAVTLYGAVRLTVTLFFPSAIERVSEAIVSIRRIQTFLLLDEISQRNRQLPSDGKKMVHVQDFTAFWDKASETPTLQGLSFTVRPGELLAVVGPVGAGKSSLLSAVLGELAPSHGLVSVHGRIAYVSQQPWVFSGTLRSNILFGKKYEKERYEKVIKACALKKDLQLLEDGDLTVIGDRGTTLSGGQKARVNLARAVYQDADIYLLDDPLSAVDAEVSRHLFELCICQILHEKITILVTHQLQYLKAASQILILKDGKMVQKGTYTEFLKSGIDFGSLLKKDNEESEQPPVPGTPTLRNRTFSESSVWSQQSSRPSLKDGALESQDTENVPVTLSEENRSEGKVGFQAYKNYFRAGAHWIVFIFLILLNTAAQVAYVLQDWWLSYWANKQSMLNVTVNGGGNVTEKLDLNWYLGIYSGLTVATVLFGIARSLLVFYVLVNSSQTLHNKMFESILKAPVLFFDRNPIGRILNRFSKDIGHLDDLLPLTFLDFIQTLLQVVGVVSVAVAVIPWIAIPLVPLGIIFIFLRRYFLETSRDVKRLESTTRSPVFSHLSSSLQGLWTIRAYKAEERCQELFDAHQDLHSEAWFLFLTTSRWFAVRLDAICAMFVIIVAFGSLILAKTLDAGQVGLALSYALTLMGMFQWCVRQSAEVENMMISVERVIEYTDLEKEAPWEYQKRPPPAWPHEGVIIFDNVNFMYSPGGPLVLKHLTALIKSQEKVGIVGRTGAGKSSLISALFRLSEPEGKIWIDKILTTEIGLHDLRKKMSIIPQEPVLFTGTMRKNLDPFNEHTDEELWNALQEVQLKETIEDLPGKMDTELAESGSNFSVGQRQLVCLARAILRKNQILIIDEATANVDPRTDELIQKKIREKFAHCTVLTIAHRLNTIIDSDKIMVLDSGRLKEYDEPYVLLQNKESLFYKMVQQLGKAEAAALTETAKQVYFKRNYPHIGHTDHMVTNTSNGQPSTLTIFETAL

[3] = system: wild-type HBV (HepG2.4D14 cells); assay: Cell-based antiviral assay, supernatant HBV DNA by qPCR; details: Hepatitis B virus, 96 h, read-out: EC50 against HBV
[4] = molecular target: T2, MRP4 (HepG2.A64 cells) (Homo sapiens, UniProt O15439); format: in vitro ADME; details: HepG2.A64, drug 4 days, 5 µM MK571 4 h, LCMS
T2 sequence (O15439 1-1325): T1 sequence (O15439 1-1325)

[5] = system: ETV-resistant HBV (HepG2.A64 cells); assay: Cell-based antiviral assay, supernatant HBV DNA by qPCR; parameters: species or system hepatitis B virus; details: for EC50: Hepatitis B virus, HepG2.A64, 96 h, read-out: EC50 against HBV

Structure (SMILES): CN(C)C(=O)CCSC(SCCC(=O)O)c1cccc(/C=C/c2ccc3ccc(Cl)cc3n2)c1 (stereo not shown) [MK571, 3-([(3-(2-[7-chloro-2-quinolinyl]ethyl)phenyl]-[(3-dimethylamino-3-oxoporphyl)-thio)-methyl]-thio) propanoic acid]
- Doses at which apparent cytotoxicity was observed [1]: above 10 µM

Structure (SMILES): Nc1ccn([C@@H]2CS[C@H](CO)O2)c(=O)n1 [LAM, lamivudine]
- Extracellular concentration in presence of MK571 vs control (absence of MK571) [2]: slightly reduced
- EC50 [3]: 4.14 ± 0.03 µM
- Extracellular concentration in presence of MK571 vs control (absence of MK571) [4]: slightly reduced
- EC50 [5]: 5.94 ± 0.2 µM
- Doses at which apparent cytotoxicity was observed [1]: above 10 µM

Structure (SMILES): C=C1[C@H](CO)[C@@H](O)C[C@@H]1n1cnc2c(=O)[nH]c(N)nc21 [ETV, entecavir]
- Extracellular concentration in presence of MK571 vs control (absence of MK571) [2]: slightly reduced
- EC50 [3]: 0.13 ± 0.02 µM
- Extracellular concentration in presence of MK571 vs control (absence of MK571) [4]: slightly reduced
- EC50 [5]: 6.28 ± 0.07 µM
- Doses at which apparent cytotoxicity was observed [1]: above 10 µM

Structure (SMILES): C[C@H](Cn1cnc2c(N)ncnc21)OCP(=O)(O)O [TFV, tenofovir]
- Extracellular concentration in presence of MK571 vs control (absence of MK571) [2]: slightly reduced
- Intracellular accumulation in presence of MK571 vs control (absence of MK571) [2]: markedly increased
- EC50 [3]: 3.24 ± 0.01 µM
- Extracellular concentration in presence of MK571 vs control (absence of MK571) [4]: slightly reduced
- Intracellular accumulation in presence of MK571 vs control (absence of MK571) [4]: markedly increased
- Fold resistance (mutant EC50 to wild-type EC50) ([5]; HepG2.A64 vs HepG2.4D14): 3.5 fold
- EC50 [5]: 11.43 ± 0.09 µM
- Doses at which apparent cytotoxicity was observed [1]: above 10 µM
